# According to the RNAGym collection of RNA variant scans (doi:10.1002/anie.201605470):
# B1: Osa-1-4 twister ribozyme (parent)
# chain: CCGCCUAACACUGCCAAUGCCGGUCCCAAGCCCGGAUAAAAGUGGAGGGGGCGG
# Variants of: B1
# Assay: self-cleavage, relative activity (ratio to wild type); higher = more cleavage; co-transcriptional
# Outline: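 The 48 positions downstream of the cleavage site in a 54-nucleotide Oryza sativa twister ribozyme template were synthesised at 97 % wild-type base and 1 % of each other base. The template was transcribed in vitro at 37 °C for 2 h, with self-cleavage allowed during transcription. Reads with or without upstream sequence after deep sequencing marked cleavage status, and relative activity is fraction cleaved normalised to wild type.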
row,Variant,self-cleavage
1,CCGCCUAACACUGCCAAUGCCGUUCCCAAGCCCGGAUAAAAGUGGAGGAGGCGG,0.03
2,CCGCCUAACACUGCCAAUGCCGUUCCCAAGCCCGGAUAAAAGUGGAGGCGGCGG,0.03
3,CCGCCUAACACUGCCAAUGCCGUUCCCAAGCCCGGAUAAAAGUGGAGGUGGCGG,0.03
4,CCGCCUAACACUGCCAAUGCCGUUCCCAAGCCCGGAUAAAAGUGGAGGGAGCGG,0.05
5,CCGCCUAACACUGCCAAUGCCGUUCCCAAGCCCGGAUAAAAGUGGAGGGCGCGG,0.05
6,CCGCCUAACACUGCCAAUGCCGUUCCCAAGCCCGGAUAAAAGUGGAGGGUGCGG,0.06
7,CCGCCUAACACUGCCAAUGCCGUUCCCAAGCCCGGAUAAAAGUGGAGGGGACGG,0.05
8,CCGCCUAACACUGCCAAUGCCGUUCCCAAGCCCGGAUAAAAGUGGAGGGGCCGG,0.04
9,CCGCCUAACACUGCCAAUGCCGUUCCCAAGCCCGGAUAAAAGUGGAGGGGUCGG,0.04
10,CCGCCUAACACUGCCAAUGCCGUUCCCAAGCCCGGAUAAAAGUGGAGGGGGCAG,0.06
11,CCGCCUAACACUGCCAAUGCCGUUCCCAAGCCCGGAUAAAAGUGGAGGGGGCCG,0.03
12,CCGCCUAACACUGCCAAUGCCGUUCCCAAGCCCGGAUAAAAGUGGAGGGGGCUG,0.06
13,CCGCCUAACACUGCCAAUGCCGUUCCCAAGCCCGGAUAAAAGUGGAGGGGGCGA,0.09
14,CCGCCUAACACUGCCAAUGCCGUUCCCAAGCCCGGAUAAAAGUGGAGGGGGCGC,0.08
15,CCGCCUAACACUGCCAAUGCCGUUCCCAAGCCCGGAUAAAAGUGGAGGGGGCGU,0.2
16,CCGCCUAACACAGCCAAUGCCGUUCCCAAGCCCGGAUAAAAGUGGAGGGGGCGG,0.05
17,CCGCCUAACACCGCCAAUGCCGUUCCCAAGCCCGGAUAAAAGUGGAGGGGGCGG,0.04
18,CCGCCUAACACGGCCAAUGCCGUUCCCAAGCCCGGAUAAAAGUGGAGGGGGCGG,0.05
19,CCGCCUAACACUGCCAAAGCCGUUCCCAAGCCCGGAUAAAAGUGGAGGGGGCGG,0.1
20,CCGCCUAACACUGCCAACGCCGUUCCCAAGCCCGGAUAAAAGUGGAGGGGGCGG,0.1
21,CCGCCUAACACUGCCAAGGCCGUUCCCAAGCCCGGAUAAAAGUGGAGGGGGCGG,0.14
22,CCGCCUAACACUGCCAAUGCCGUACCCAAGCCCGGAUAAAAGUGGAGGGGGCGG,0.04
23,CCGCCUAACACUGCCAAUGCCGUCCCCAAGCCCGGAUAAAAGUGGAGGGGGCGG,0.03
24,CCGCCUAACACUGCCAAUGCCGUGCCCAAGCCCGGAUAAAAGUGGAGGGGGCGG,0.02

row,Variant,self-cleavage
1,CCGCCUAACACUGCCAAUGCCGUUCCCAAGCCCGGAAAAAAGUGGAGGGGGCGG,0.14
2,CCGCCUAACACUGCCAAUGCCGUUCCCAAGCCCGGACAAAAGUGGAGGGGGCGG,0.16
3,CCGCCUAACACUGCCAAUGCCGUUCCCAAGCCCGGAGAAAAGUGGAGGGGGCGG,0.19
4,CCGCCUAACACUGCCAAUGCCGUUCCCAAGCCCGGAUAAAAGAGGAGGGGGCGG,0.04
5,CCGCCUAACACUGCCAAUGCCGUUCCCAAGCCCGGAUAAAAGCGGAGGGGGCGG,0.04
6,CCGCCUAACACUGCCAAUGCCGUUCCCAAGCCCGGAUAAAAGGGGAGGGGGCGG,0.07
7,CCGCCUAACACUGCCAAUGCCGGACCCAAGCCCGGAUAAAAGUGGAGGGGGCGG,0.42
8,CCGCCUAACACUGCCAAUGCCGGACCCAAGCCCGGAAAAAAGUGGAGGGGGCGG,0.34
9,CCGCCUAACACUGCCAAUGCCGGACCCAAGCCCGGACAAAAGUGGAGGGGGCGG,0.28
10,CCGCCUAACACUGCCAAUGCCGGACCCAAGCCCGGAGAAAAGUGGAGGGGGCGG,0.49
11,CCGCCUAACACUGCCAAUGCCGGACCCAAGCCCGGAUAAAAGAGGAGGGGGCGG,0.07
12,CCGCCUAACACUGCCAAUGCCGGACCCAAGCCCGGAUAAAAGCGGAGGGGGCGG,0.07
13,CCGCCUAACACUGCCAAUGCCGGACCCAAGCCCGGAUAAAAGGGGAGGGGGCGG,0.05
14,CCGCCUAACACUGCCAAUGCCGGCCCCAAGCCCGGAUAAAAGUGGAGGGGGCGG,0.53
15,CCGCCUAACACUGCCAAUGCCGGCCCCAAGCCCGGAAAAAAGUGGAGGGGGCGG,0.45
16,CCGCCUAACACUGCCAAUGCCGGCCCCAAGCCCGGACAAAAGUGGAGGGGGCGG,0.51
17,CCGCCUAACACUGCCAAUGCCGGCCCCAAGCCCGGAGAAAAGUGGAGGGGGCGG,0.55
18,CCGCCUAACACUGCCAAUGCCGGCCCCAAGCCCGGAUAAAAGAGGAGGGGGCGG,0.08
19,CCGCCUAACACUGCCAAUGCCGGCCCCAAGCCCGGAUAAAAGCGGAGGGGGCGG,0.06
20,CCGCCUAACACUGCCAAUGCCGGCCCCAAGCCCGGAUAAAAGGGGAGGGGGCGG,0.05
21,CCGCCUAACACUGCCAAUGCCGGGCCCAAGCCCGGAUAAAAGUGGAGGGGGCGG,0.03
22,CCGCCUAACACUGCCAAUGCCGGGCCCAAGCCCGGAAAAAAGUGGAGGGGGCGG,0.04
23,CCGCCUAACACUGCCAAUGCCGGGCCCAAGCCCGGACAAAAGUGGAGGGGGCGG,0.02
24,CCGCCUAACACUGCCAAUGCCGGGCCCAAGCCCGGAGAAAAGUGGAGGGGGCGG,0.04
